5HT1E antag: blocks the human 5-HT1E serotonin receptor; 0.99% of 65,000 active; inhibition, % at 6 µM; CHO 5-HT1E Ga15 NFAT-bla reporter, FRET, antagonist; P28566;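 active means inhibition above a set limit, the mean inhibition across every tested compound plus 3 SD, cut at about 29% in these data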;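 further: signal is the 460 over 535 nm emission ratio of beta-lactamase substrate; 0% = agonist plus DMSO wells and 100% = wells without agonist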
Target sequence (P28566 whole entry, looked up): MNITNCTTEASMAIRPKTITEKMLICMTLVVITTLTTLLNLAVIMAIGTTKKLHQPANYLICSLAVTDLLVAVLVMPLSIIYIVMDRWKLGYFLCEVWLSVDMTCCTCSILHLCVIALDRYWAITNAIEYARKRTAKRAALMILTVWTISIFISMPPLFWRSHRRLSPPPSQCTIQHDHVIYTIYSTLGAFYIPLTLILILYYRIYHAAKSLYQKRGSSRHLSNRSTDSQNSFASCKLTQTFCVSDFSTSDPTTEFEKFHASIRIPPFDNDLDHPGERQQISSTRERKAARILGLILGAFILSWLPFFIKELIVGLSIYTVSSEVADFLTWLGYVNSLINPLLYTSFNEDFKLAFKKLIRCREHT
5HT1E ag: activates the human 5-HT1E serotonin receptor | AID 574 | P28566 | activation, % at 6 µM | 0.69% of 65,000 active | CHO 5-HT1E Ga15 NFAT-bla reporter, FRET; 0% DMSO wells, 100% control agonist wells;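 active means activation above a set limit, the screen-wide mean activation plus 3 SD, cut at about 8.5% in these data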;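 further: 100% = positive control agonist at 1 µM giving full maximal response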
HEK293 NFkB inh: lowers PMA/ionomycin-induced NF-kB signal in HEK293 cells; 0.21% of 62,000 active; inhibition, % at 3 µM; HEK-293 NF-kB luciferase reporter, luminescence;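 active means inhibition above the mean of all tested compounds plus 3 SD, cut at about 40% in these data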;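 further: 0% = stimulated DMSO wells and 100% = 10 µM reference inhibitor 5653914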
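System: NF-kB luciferase reporter HEK-293 cells | Replication: Single test | Control set: DMSO vs reference inhibitor | Evaluation: % inhibition | Schedule: 1 h pretreatment, 16 h stimulation, 37 °C | Probe or stimulus: PMA with ionomycin | Compound dosing: One dose, 3 µM | Detection: Luciferase luminescence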
HTR1A agonist: activates the human 5-HT1a serotonin receptor; CHO 5-HT1a Ga15 NFAT-bla reporter, FRET ratio; 0% basal, 100% maximal reference agonist; activation, % at 10 µM; 0.56% of 65,000 active; AID 567;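 active means activation above the screen-wide mean activation plus 3 SD, cut at about 19% in these data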;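 further: 0% = DMSO wells and 100% = 5-CT at EC100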
5-HT1A blocker: 5-HT1a (human) receptor antagonism. P08908. CHO 5-HT1a Ga15 NFAT-bla reporter, antagonist mode. inhibition, % at 10 µM. 0.68% of 62,000 active;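 active means inhibition above the mean of all tested compounds plus 3 SD, cut at about 43% in these data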;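 further: receptor stimulated by 5-CT agonist at 100 nM near EC80; beta-lactamase reporter measured by ratiometric fluorescence of a cleavable substrate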
Jurkat tox 60K: cytotoxic compounds reducing Jurkat cell viability; Jurkat E6.1 viability, ATP luminescence, 48 h; inhibition, % at 4 µM; 1.2% of 56,000 active; AID 463;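 active means inhibition above the mean inhibition of all tested compounds plus 3 SD, cut at about 28% in these data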
* marks the source's active call; other numbers are inactive results; / = no result shown. This is a sample that favours compounds with a hit; in the whole collection about 3.3% have one here.

SMILES	5HT1E antag	5HT1E ag	HEK293 NFkB inh	HTR1A agonist	5-HT1A blocker	Jurkat tox 60K
O=C(CCN1C(=O)COc2ccccc21)NCCN1CCOCC1	0	-1	4	-3	8	4
OC(CNCCc1ccc(Cl)cc1)COCc1ccco1 (centres undefined)	4	9.5*	10	0	4	4
CCOc1ccc(N(CC(=O)NC2CCCC2)S(=O)(=O)c2c(C)[nH]c(=O)[nH]c2=O)cc1	-9	1	-2	-1	-4	-8
Brc1ccc(C2=Nn3c(nnc3-c3ccncc3)SC2)cc1	1	0	34	-4	11	-1
Cc1nn(-c2ccccc2)c(C)c1C(=O)Nc1nnc(-c2ccco2)o1	6	-1	13	-1	7	33*
Cc1c(C(=O)OCC(=O)c2c(N)n(CC(C)C)c(=O)n(C)c2=O)oc2ccccc12	7	0	6	0	43*	2
Cc1nc(N2CCN(C)CC2)[nH]c(=O)c1Cc1cccc2ccccc12	10	1	4	-6	1	7
Cn1cccc1Cc1nnc(SCC(=O)N2CCOCC2)n1CCc1ccccc1	-7	1	16	473*	9	-2
Cn1nc(CC(=O)N2CCN(c3ccccc3)CC2)c2ccccc2c1=O	8	0	-2	-3	7	0
CCNc1ccc(C(=O)OCC)cc1NC(=O)c1cc(S(=O)(=O)N2CCOCC2)ccc1C	4	0	18	0	-5	/
CN(CC1CCCO1)S(=O)(=O)c1ccc(C(=O)Nc2nc(-c3ccccn3)cs2)cc1 (centres undefined)	20	1	12	-3	12	52*
Cc1ccc(Cl)cc1N1CCN(C(=O)CCC(=O)O)CC1	1	14*	11	-1	6	/
COc1cccc(OC)c1OCCNCCO	0	1	23	0	1	2
CC(=O)OC(C(=O)NC1CCCCC1)c1ccc(C)cc1 (centres undefined)	7	32*	11	-4	16	14
CCN1CCn2c1nc(N1CCCCC1)nc2=O	-9	9.4*	-13	1	7	-4
CCOc1cc(S(=O)(=O)N2CCOCC2)ccc1F	-2	0	11	4	-13	-10
COc1ccc(N2CCN(C(=O)Cn3c(=O)[nH]c4ccsc4c3=O)CC2)cc1	-9	0	12	-2	-14	/
COc1cc(NS(=O)(=O)c2ccc(C)cc2C)cc(OC)c1OC	8	0	32	-2	-1	39*
Cc1ccc(S(=O)(=O)NC(CC(=O)NC2CCCC2)c2ccco2)cc1 (centres undefined)	1	0	13	-1	-1	-3
COCCN1C(=O)C(CC(=O)Nc2ccc(C(C)=O)cc2)SC1=Nc1ccccc1 (centres undefined)	1	0	9	172*	4	-5
COc1cccc2sc(Nc3nc(-c4ccccn4)cs3)nc12	69*	3	-1	-2	66*	92*
COC(=O)c1cc(S(=O)(=O)N2CCOCC2)ccc1Sc1ccccc1N	0	-1	5	-3	1	/
Cc1ccc(-c2nnc(N3CCCCC3)c3ccccc23)cc1S(=O)(=O)N1CCN(C)CC1	31*	-1	16	3	4	0
COc1ccc(N(CC(=O)NC(C)(C)C)S(=O)(=O)c2ccccc2)cc1OC	-1	-1	1	0	12	0
COc1ccc2[nH]c(=O)c(CN(C(=O)c3ccco3)C3CCCCC3)cc2c1	-17	1	5	1	-25	/
SMILES	5HT1E antag	5HT1E ag	HEK293 NFkB inh	HTR1A agonist	5-HT1A blocker	Jurkat tox 60K
CCC(=O)c1cn(CC(=O)NCc2cccnc2)c2ccccc12	-5	0	14	2	-3	-5
O=C(NCCCN1CCN(c2cccc(Cl)c2)CC1)c1ccc(N2CCCC2=O)cc1	-6	8	17	15	46*	/
CC(C)Nc1nc2n(c(=O)n1)CCN2C(C)C	0	0	5	1	-3	-8
CCn1c(SCC(=O)Nc2nccs2)nnc1-c1cc2cccc(OC)c2o1	5	11*	11	1	-5	-1
COc1ccccc1NC(=O)Cc1nn(C)c(=O)c2ccccc12	3	0	28	-2	-10	58*
COc1cc(C(=O)Nc2nnc(CC(=O)N3CCOCC3)s2)cc(OC)c1OC	5	-1	14	6	-9	-3
COc1ccc(-n2nc3cc(C)c(NC(=O)CC(C)C)cc3n2)cc1	-4	0	5	0	-16	-9
Cc1nc(SCc2nc3ccccc3[nH]2)c2oc3ccccc3c2n1	39*	0	13	0	32	0
CCN1CCN(c2ncc(C(=O)Nc3ccccc3C(=O)OC)c3ccccc23)CC1	6	17*	19	1	0	1
O=C(CSc1ccc2nnc(-c3ccc(Cl)cc3)n2n1)N1CCN(c2ccccc2)CC1	2	0	11	0	0	7
CCn1cnc2sc(C(=O)N(Cc3ccc(N(C)C)cc3)Cc3ccco3)c(C)c2c1=O	40*	0	13	2	-6	15
CC1(c2ccccc2)NC(=O)N(CC(=O)Nc2cccc(C#N)c2)C1=O (centres undefined)	0	0	3	0	-2	-6
COc1cccc(NC(=O)CSc2nnc(-c3cc(C)n(-c4ccccc4)c3C)o2)c1	6	0	41*	-2	1	3
c1ccc2c(c1)[nH]c1c(N3CCCC3)ncnc12	8	0	23	-2	4	33*
CN(C)c1cccc(C(=O)OCC(=O)NCC2CCCO2)c1 (centres undefined)	3	0	14	-1	-4	0
O=C(OC(C(=O)NCC1CCCO1)c1ccccn1)c1cccs1 (centres undefined)	-1	0	13	0	1	/
COc1ccc(OC)c(NC(=O)CSCc2cnn(-c3ccccc3)c2-n2cccc2)c1	9	0	20	-2	57*	10
Cc1noc(C)c1COc1ccc(C(=O)NCc2ccccn2)cc1	-4	-1	15	-1	11	1
COc1ccc2c(c1)c1nnc(SCC(=O)N3C(C)CCCC3C)nc1n2C (centres undefined)	16	2	21	5	-23	3
COc1ccccc1-c1nnc2n1N=C(C)CS2	2	0	19	-1	9	-4
Cc1cc(-c2nsc(=O)o2)c(S(C)(=O)=O)s1	4	-1	6	-3	2	-1
COc1cc2c(cc1OC)C(C)N(C(=O)c1cc3ccccc3o1)CC2 (centres undefined)	17	-1	9	-4	13	28*
